Measurements as given in ChEMBL document CHEMBL4814000, “Discovery of β-carboline-(phenylsulfonyl)furoxan hybrids as potential anti-breast cancer agents” (Bioorg Med Chem Lett, 2021).
The source made the active and inactive calls. No cut-off for these calls is given here.

What was measured:
[1] = tested on: MDA-MB-231; test: Induction of cell cycle arrest in human MDA-MB-231 cells assessed as accumulation of cells at G1 phase at 0.3 uM after 72 hrs by propidium iodide staining based flow cytometry (reference value: 51.97 %); assay type: functional
Procedure, shortened: (§1)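 Cell cycle: MDA-MB-231 cells held 72 h at 0, 0.15, 0.3 or 0.6 μM, harvested, PI-stained and analysed by flow cytometry for G1, S and G2/M percentages.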

[2] = Nitric oxide releasing activity assessed as amount of NO release measured up to 24 hrs by Griess assay; assay type: functional; settings: time hrs <=24
Procedure, shortened: (§2)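 Griess assay measuring NO released by compounds in vitro over time; values are averages of three independent experiments.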

[3] = Nitric oxide releasing activity assessed as amount of NO release measured at 3 hrs by Griess assay; assay type: functional; procedure, shortened: as §2
[4] = tested on: MDA-MB-231; test: Induction of apoptosis in human MDA-MB-231 cells assessed as viable cells at 0.6 uM incubated for 72 hrs by annexin V-FITC staining based flow cytometry (reference value: 93.86%); assay type: functional; settings: read-out: Activity
[5] = tested on: MDA-MB-231; test: Induction of apoptosis in human MDA-MB-231 cells assessed as viable cells at 0.15 uM incubated for 72 hrs by annexin V-FITC staining based flow cytometry (reference value: 93.86%); assay type: functional; settings: read-out: Activity
[6] = tested on: MDA-MB-231; test: Antiproliferative activity against human MDA-MB-231 cells assessed as reduction in cell viability incubated for 72 hrs by CCK-8 assay; assay type: functional, cell-based; settings: MDA-MB-231, 72 h
Procedure, shortened: (§3)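 CCK-8 viability assay on MCF-7 or MDA-MB-231 cells after 72 h compound exposure; IC50 taken as half inhibitory concentration, reported as mean ± SD of three independent experiments.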

[7] = tested on: MDA-MB-231; test: Induction of cell cycle arrest in human MDA-MB-231 cells assessed as accumulation of cells at S phase at 0.15 uM after 72 hrs by propidium iodide staining based flow cytometry (reference value: 37.12 %); assay type: functional; procedure, shortened: as §1
[8] = tested on: MDA-MB-231; test: Induction of DNA damage in human MDA-MB-231 cells assessed as increase olive tail moment measured at 0.15 to 0.6 uM after 72 hrs by neutral comet assay; assay type: functional, cell-based; settings: dose 0.15-0.6 µM
Procedure, shortened: (§4)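 Neutral comet assay for double-strand breaks in MDA-MB-231 cells incubated 72 h; head DNA%, tail DNA%, tail moment and Olive tail moment scored, the moments in arbitrary units; mean ± SD of three independent experiments, p < 0.05 versus control.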

[9] = tested on: MDA-MB-231; test: Induction of apoptosis in human MDA-MB-231 cells assessed as necrotic cells at 0.15 uM incubated for 72 hrs by annexin V-FITC staining based flow cytometry (reference value: 1.05%); assay type: functional
[10] = tested on: MDA-MB-231; test: Induction of cell cycle arrest in human MDA-MB-231 cells assessed as accumulation of cells at S phase at 0.3 uM after 72 hrs by propidium iodide staining based flow cytometry (reference value: 37.12 %); assay type: functional; procedure, shortened: as §1
[11] = tested on: MDA-MB-231; test: Induction of apoptosis in human MDA-MB-231 cells assessed as necrotic cells at 0.3 uM incubated for 72 hrs by annexin V-FITC staining based flow cytometry (reference value: 1.05%); assay type: functional
[12] = tested on: MDA-MB-231; test: Induction of cell cycle arrest in human MDA-MB-231 cells assessed as accumulation of cells at G2/M phase at 0.15 uM after 72 hrs by propidium iodide staining based flow cytometry (reference value: 10.90 %); assay type: functional; procedure, shortened: as §1
[13] = tested on: MDA-MB-231; test: Inhibition of cell adhesion in human MDA-MB-231 cells measured for 24 hrs by phase-contrast microscope method; assay type: functional, cell-based; settings: dose 0.15-0.6 µM
Procedure, shortened: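 Adhesion: MDA-MB-231 cells incubated with 0, 0.15, 0.3 or 0.6 μM, non-adherent cells washed off with PBS, attached cells counted by phase contrast microscopy; mean ± SD of three independent experiments.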

[14] = tested on: MDA-MB-231; test: Induction of apoptosis in human MDA-MB-231 cells assessed as early apoptotic cells at 0.3 uM incubated for 72 hrs by annexin V-FITC staining based flow cytometry (reference value: 3.42%); assay type: functional
[15] = tested on: MDA-MB-231; test: Induction of apoptosis in human MDA-MB-231 cells assessed as late apoptotic cells at 0.15 uM incubated for 72 hrs by annexin V-FITC staining based flow cytometry (reference value: 1.67%); assay type: functional
[16] = tested on: MDA-MB-231; test: Induction of apoptosis in human MDA-MB-231 cells assessed as early apoptotic cells at 0.6 uM incubated for 72 hrs by annexin V-FITC staining based flow cytometry (reference value: 3.42%); assay type: functional
[17] = tested on: MDA-MB-231; test: Induction of ROS generation in human MDA-MB-231 cells incubated for 72 hrs by DCFH-DA staining-based flow cytometric analysis relative to control; assay type: functional, cell-based; settings: dose microM <=0.6, time 72.0 hrs
Procedure, shortened: (§5)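 MDA-MB-231 cells exposed 72 h, then loaded with DCFH-DA and read on a FACScan flow cytometer as percent DCFH-DA-positive cells against DMSO-treated control; mean ± SD of three independent experiments.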

[18] = tested on: MDA-MB-231; test: Induction of DNA damage in human MDA-MB-231 cells assessed as double-strand DNA breaks measured at 0.15 to 0.6 uM after 72 hrs by neutral comet assay; assay type: functional, cell-based; settings: dose 0.15-0.6 µM; procedure, shortened: as §4
[19] = tested on: MDA-MB-231; test: Induction of cell cycle arrest in human MDA-MB-231 cells assessed as accumulation of cells at S phase at 0.6 uM after 72 hrs by propidium iodide staining based flow cytometry (reference value: 37.12 %); assay type: functional; procedure, shortened: as §1
[20] = tested on: MDA-MB-231; test: Induction of apoptosis in human MDA-MB-231 cells assessed as viable cells at 0.3 uM incubated for 72 hrs by annexin V-FITC staining based flow cytometry (reference value: 93.86%); assay type: functional; settings: read-out: Activity
[21] = tested on: MDA-MB-231; test: Induction of DNA damage in human MDA-MB-231 cells assessed as increase in tail moment measured at 0.15 to 0.6 uM after 72 hrs by neutral comet assay; assay type: functional, cell-based; settings: dose 0.15-0.6 µM; procedure, shortened: as §4
[22] = tested on: MDA-MB-231; test: Induction of DNA damage in human MDA-MB-231 cells assessed as reduction in head DNA measured at 0.15 to 0.6 uM after 72 hrs by neutral comet assay; assay type: functional, cell-based; settings: dose 0.15-0.6 µM; procedure, shortened: as §4
[23] = tested on: MCF7; test: Antiproliferative activity against human MCF7 cells assessed as reduction in cell viability incubated for 72 hrs by CCK-8 assay; assay type: functional, cell-based; settings: MCF7, 72 h; procedure, shortened: as §3
[24] = tested on: MDA-MB-231; test: Induction of ROS generation in human MDA-MB-231 cells at 0.6 uM incubated for 72 hrs by DCFH-DA staining-based flow cytometric analysis (reference value: 3.04 %); assay type: functional; procedure, shortened: as §5
[25] = tested on: MDA-MB-231; test: Induction of DNA damage in human MDA-MB-231 cells assessed as increase in tail DNA measured at 0.15 to 0.6 uM after 72 hrs by neutral comet assay; assay type: functional, cell-based; settings: dose 0.15-0.6 µM; procedure, shortened: as §4
[26] = tested on: MDA-MB-231; test: Induction of cell cycle arrest in human MDA-MB-231 cells assessed as accumulation of cells at G2/M phase at 0.6 uM after 72 hrs by propidium iodide staining based flow cytometry (reference value: 10.90 %); assay type: functional; procedure, shortened: as §1
[27] = tested on: MDA-MB-231; test: Induction of cell cycle arrest in human MDA-MB-231 cells assessed as accumulation of cells at G1 phase at 0.15 uM after 72 hrs by propidium iodide staining based flow cytometry (reference value: 51.97 %); assay type: functional; procedure, shortened: as §1
[28] = tested on: MDA-MB-231; test: Antiinvasive activity against human MDA-MB-231 cells assessed as reduction in invasion incubated for 24 hrs by crystal violet staining based transwell assay; assay type: functional, cell-based; settings: dose microM <=0.6, time 24.0 hrs
Procedure, shortened: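 Transwell: MDA-MB-231 cells seeded in chambers with 0, 0.15, 0.3 or 0.6 μM for 24 h; cells crossing stained with crystal violet, imaged and counted; mean ± SD of three independent experiments.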

[29] = tested on: MDA-MB-231; test: Inhibition of cell migration in human MDA-MB-231 cells assessed as inhibition of wound healing rate measured for 24 hrs by phase contrast microscopy; assay type: functional, cell-based
Procedure, shortened: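 Wound-healing: scratches made with pipette tips across MDA-MB-231 monolayers, then 24 h incubation at 0, 0.15, 0.3 or 0.6 μM; closure imaged by phase contrast microscopy and expressed as wound-healing rate; mean ± SD of three independent experiments.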

[30] = tested on: MDA-MB-231; test: Induction of cell cycle arrest in human MDA-MB-231 cells assessed as accumulation of cells at G2/M phase at 0.3 uM after 72 hrs by propidium iodide staining based flow cytometry (reference value: 10.90 %); assay type: functional; procedure, shortened: as §1
[31] = tested on: MDA-MB-231; test: Induction of apoptosis in human MDA-MB-231 cells assessed as late apoptotic cells at 0.6 uM incubated for 72 hrs by annexin V-FITC staining based flow cytometry (reference value: 1.67%); assay type: functional
[32] = tested on: MDA-MB-231; test: Induction of apoptosis in human MDA-MB-231 cells assessed as necrotic cells at 0.6 uM incubated for 72 hrs by annexin V-FITC staining based flow cytometry (reference value: 1.05%); assay type: functional
[33] = tested on: MDA-MB-231; test: Induction of apoptosis in human MDA-MB-231 cells assessed as early apoptotic cells at 0.15 uM incubated for 72 hrs by annexin V-FITC staining based flow cytometry (reference value: 3.42%); assay type: functional
[34] = tested on: MDA-MB-231; test: Induction of cell cycle arrest in human MDA-MB-231 cells assessed as accumulation of cells at G1 phase at 0.6 uM after 72 hrs by propidium iodide staining based flow cytometry (reference value: 51.97 %); assay type: functional; procedure, shortened: as §1
[35] = tested on: MDA-MB-231; test: Induction of apoptosis in human MDA-MB-231 cells assessed as late apoptotic cells at 0.3 uM incubated for 72 hrs by annexin V-FITC staining based flow cytometry (reference value: 1.67%); assay type: functional

COc1ccc(-c2nc(C(=O)NCCCOc3no[n+]([O-])c3S(=O)(=O)c3ccccc3)cc3c2[nH]c2ccccc23)cc1
Activity [1]: 42.88% | Activity [2]: Active | Activity [3]: 65 µM/L | viability at 0.6 µM [4]: 44.2% | viability at 0.15 µM [5]: 83.6% | IC50 [6]: 0.62 µM | Activity [7]: 35.82% | Activity [8]: Active | Activity [9]: 3.68% | Activity [10]: 37.2% | Activity [11]: 3.7% | Activity [12]: 13.64% | inhibition [13]: Dose-Dependent Effect | Activity [14]: 14.07% | Activity [15]: 4.39% | Activity [16]: 29.88% | Activity [17]: Dose-Dependent Effect | Activity [18]: Active | Activity [19]: 35.87% | viability at 0.3 µM [20]: 72.3% | Activity [21]: Active | Activity [22]: Active | IC50 [23]: 0.89 µM | Activity [24]: 51.62% | Activity [25]: Active | Activity [26]: 23.54% | Activity [27]: 50.54% | Activity [28]: Active | inhibition [29]: Dose-Dependent Effect | Activity [30]: 19.92% | Activity [31]: 24.3% | Activity [32]: 1.61% | Activity [33]: 8.28% | Activity [34]: 40.59% | Activity [35]: 9.92%
